From PubChem BioAssay
Shown are actives, neighbours in structure and some others; about 1.9% of the full set was active somewhere.
KLK7 zymogen act: proKLK7 (human) activation, primary screen | purified proKLK7, EDANS-DABCYL substrate fluorescence; 100% is mature enzyme control, 0% vehicle | 370,000 compounds, 0.9% hits | activation, % at 7 µM | AID 652039 | P49862;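 active = activation above the mean of all tested compounds plus 3 SD, computed per campaign excluding outliers beyond control limits, cut at about 13% in these data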
Target sequence (P49862 whole entry, looked up): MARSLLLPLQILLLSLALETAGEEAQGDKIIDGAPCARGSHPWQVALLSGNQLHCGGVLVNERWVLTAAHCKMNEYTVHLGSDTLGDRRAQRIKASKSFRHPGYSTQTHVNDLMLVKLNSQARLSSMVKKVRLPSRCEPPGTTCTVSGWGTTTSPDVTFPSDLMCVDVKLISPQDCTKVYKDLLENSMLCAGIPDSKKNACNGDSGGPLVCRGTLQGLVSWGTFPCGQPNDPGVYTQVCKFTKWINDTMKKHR
T cell HTS: T cell immune modulators affecting CD8 T cell-vesicle binding | 330,000 compounds, 0.068% hits | 2C CD8+ T cell-vesicle binding, flow cytometry; stronger effect = lower value | response (vesicle binding), % at 7 µM | AID 2052;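 active = response, share of CD8 T cells binding vesicles, and their 90th percentile fluorescence all below set limits, cut at about 80% in these data, passing the limit was not always enough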;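 note: values below 100% mean blocked vesicle binding to the CD8+ T cells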
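incubation = binding step 1.5 h, 37 °C, antibody labelling 20 min, ice | test system = 2C mouse CD8+ T cells | read-out basis = percent CD8+ FL2 mean versus row control | controls = Peptide-free naked vesicles (low) and QL9 vesicles with 0.7% DMSO vehicle (high) | detection = flow cytometry of vesicle-bound cells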
V-ATPase pHluor: yeast V-ATPase proton transport regulation by pHLuorin; response, % at 10 µM; 350,000 compounds, 0.37% hits; AID 504577; S. cerevisiae, pHLuorin cytosolic pH fluorescence; in the data active = response mostly above about 7.3%, no sharp cut-off; inactive = mostly below about 5.4%; note: actives read high
MIN6 prolif: MIN6 beta-cell proliferation induction; 330,000 compounds, 0.29% hits; MIN6 cells proliferation, ATPlite luminescence, 48 h; cells starved in 0.2% serum; 100% = growth in 10% serum; AID 2380; proliferation, % at 10 µM;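 active = compounds whose signal lies at least 3.5 SD above the mean of all wells on their plate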;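 note: 0% = DMSO-treated cells in low-serum medium and 100% = 10% serum control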
CR mimetic SO: caloric restriction mimetics inhibiting age-related superoxide in yeast | S. cerevisiae aged cells, superoxide DHE fluorescence; stronger effect = lower value | superoxide response (% of plate mean), % at 10 µM | 330,000 compounds, 0.18% hits;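 active = superoxide response under a set limit, about three screen SD below normal, cut at about 65% in these data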;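 note: yeast aged for seven days with compound at 30 °C before DHE staining; 100% = average MFI of all compound-treated wells on the plate with controls excluded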
Rce1 inhib: inhibitors of yeast Ras-converting enzyme; Q03530; yeast membranes, quenched prenylated peptide cleavage fluorescence; calls only; 290,000 compounds, 0.27% hits; AID 2563;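 active = fall in fluorescence gain of 50% or more versus controls, with final raw signal at or below 3038400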;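 note: plate controls were neutral control wells for no effect and wells lacking membranes for full effect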
Target sequence (Q03530 whole entry, looked up): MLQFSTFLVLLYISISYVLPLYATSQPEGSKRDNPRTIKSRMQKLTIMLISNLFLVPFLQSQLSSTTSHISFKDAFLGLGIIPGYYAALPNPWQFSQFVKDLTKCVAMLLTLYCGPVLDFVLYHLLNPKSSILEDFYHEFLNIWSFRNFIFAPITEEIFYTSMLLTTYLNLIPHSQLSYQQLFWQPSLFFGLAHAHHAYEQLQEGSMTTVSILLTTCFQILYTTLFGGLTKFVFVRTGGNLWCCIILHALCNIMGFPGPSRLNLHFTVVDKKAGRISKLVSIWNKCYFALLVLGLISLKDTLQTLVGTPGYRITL
Numbers without * were called inactive.

CCC(=O)Nc1ccc2c(c1)C(=O)N(C)[C@@H]1CC[C@@H](CC(=O)OC)O[C@H]1CO2 was read as KLK7 zymogen act 0.
For Cc1ccc(NC(=O)CSc2nnc(-c3cnccn3)n2-c2ccccc2)cc1 the results were KLK7 zymogen act 0, T cell HTS 243, V-ATPase pHluor 16*, MIN6 prolif -1, CR mimetic SO 107 and Rce1 inhib inactive.
`O=C(CNS(=O)(=O)c1ccc(F)cc1)N1CCN(c2ccccn2)CC1` gave KLK7 zymogen act 1.
Screening Cc1ccc2nc(-c3cccc(Cl)c3)c(Cc3ccccc3C(F)(F)F)n2c1 returned KLK7 zymogen act 1.
`COc1ccc(OCCN2C(=O)c3ccccc3C2=O)cc1` gave KLK7 zymogen act 0, T cell HTS 120, V-ATPase pHluor -2, MIN6 prolif 5, CR mimetic SO 123 and Rce1 inhib inactive.
For CCc1cc2c(=O)c(-c3nc4ccccc4n3C)coc2c(CN2CCN(C)CC2)c1O the results were KLK7 zymogen act 9, T cell HTS 248, V-ATPase pHluor -1, MIN6 prolif 1, CR mimetic SO 113 and Rce1 inhib inactive.
Screening COc1c2ccoc2nc2c(OC)cccc12 returned KLK7 zymogen act 3, T cell HTS 239, V-ATPase pHluor 0, MIN6 prolif 0, CR mimetic SO 83 and Rce1 inhib active.
Screening CC(C)CNC(=O)COC(=O)c1ccc(F)cc1Cl returned KLK7 zymogen act -1, T cell HTS 370, V-ATPase pHluor 0, MIN6 prolif -1, CR mimetic SO 98 and Rce1 inhib inactive.
For CC1Oc2ccccc2C=C1/C=N/NC(=O)[C@@H](C)NC(=O)OC(C)(C)C (some centres not stated) the results were KLK7 zymogen act 6, T cell HTS inactive, V-ATPase pHluor 0, MIN6 prolif -1, CR mimetic SO 103 and Rce1 inhib active.
`CCCCCN1CCCCC(NC(=O)c2cccc(F)c2)C1=O` (configuration not stated) gave KLK7 zymogen act 0.
`CCn1c(=O)c(-c2ccccc2)c(O)c2ccccc21` gave KLK7 zymogen act 2, T cell HTS 178, V-ATPase pHluor -2, MIN6 prolif 1, CR mimetic SO 95 and Rce1 inhib active.
`COc1cc(C=Nn2c(-c3cc(C)[nH]n3)n[nH]c2=S)cc(Br)c1O` gave KLK7 zymogen act 1.
For Cc1nn(C)c(C(=O)N/N=C/c2ccc(Br)cc2)c1Cl the results were KLK7 zymogen act 0, T cell HTS 322, V-ATPase pHluor 4, MIN6 prolif -1, CR mimetic SO 61* and Rce1 inhib inactive.
Screening CCOc1ccc(NS(=O)(=O)c2cc(C(=O)N3CCC3)ccc2Cl)cc1 returned KLK7 zymogen act 0, T cell HTS 713, V-ATPase pHluor -1, MIN6 prolif -1 and CR mimetic SO 83.
Screening COc1cccc(-c2nc(C#N)c(N3CCN(C(=O)c4ccco4)CC3)o2)c1 returned KLK7 zymogen act 0, T cell HTS 308, V-ATPase pHluor -1, MIN6 prolif -2, CR mimetic SO 99 and Rce1 inhib active.
For O=S1(=O)c2ccc(Br)cc2OC[C@H](Cc2ccccc2)N1Cc1cn(CCC2OCCO2)nn1 the results were KLK7 zymogen act 0.
Screening Nc1nonc1C(=O)NCCNC(=O)c1cccc(Cl)c1 returned KLK7 zymogen act 0, T cell HTS 166, V-ATPase pHluor 8, MIN6 prolif 0, CR mimetic SO 97 and Rce1 inhib inactive.
Screening COc1ccc(-c2ccc(-c3nnc(-c4cc(OC)ccc4OC)o3)cc2)cc1 returned KLK7 zymogen act -2, T cell HTS 230, V-ATPase pHluor -2, MIN6 prolif -4, CR mimetic SO 87 and Rce1 inhib active.
Screening Cc1cc2c(cc1S(=O)(=O)NCCc1ccccc1)NC(=O)CO2 returned KLK7 zymogen act 0, T cell HTS 20*, V-ATPase pHluor 1, MIN6 prolif -4, CR mimetic SO 103 and Rce1 inhib inactive.
`O=C(O)c1ccccc1NCCO` gave KLK7 zymogen act 2, T cell HTS 397, V-ATPase pHluor 0, MIN6 prolif 3, CR mimetic SO 95 and Rce1 inhib active.
`CO[C@@H]1[C@H](O)CC[C@]2(O)CN(c3ccc(F)cc3)[C@](C)([C@H](O)CC=C(C)C)[C@@H]12` gave KLK7 zymogen act 0.
CC1(C)Cc2c(sc3nc(N/N=C/c4ccccc4)[nH]c(=O)c23)CO1 was read as KLK7 zymogen act 0, T cell HTS 190, V-ATPase pHluor -1, MIN6 prolif -3, CR mimetic SO 94 and Rce1 inhib inactive.
For COc1ccc(Cl)cc1NC(=O)c1noc2c1CCCC2 the results were KLK7 zymogen act 0, T cell HTS 0, V-ATPase pHluor 1, MIN6 prolif 7.6*, CR mimetic SO 115 and Rce1 inhib inactive.
For CC(C)CNC(=O)OCc1cn(Cc2cccc(C(F)(F)F)c2)nn1 the results were KLK7 zymogen act -1.
For Cc1cccc(-c2oc3ccccc3c2-c2ccc3c(c2)OCO3)c1 the results were KLK7 zymogen act -7, T cell HTS 524, V-ATPase pHluor -2, CR mimetic SO 104 and Rce1 inhib active.
Screening CCN(C(=O)COc1ccccc1)c1nnc(-c2cccnc2)s1 returned KLK7 zymogen act 2, T cell HTS 170, V-ATPase pHluor 26*, MIN6 prolif 0, CR mimetic SO 83 and Rce1 inhib inactive.
Screening O=S(=O)(c1ccccc1)N1CCN=C1SCc1ccc(Cl)cc1 returned KLK7 zymogen act -1, T cell HTS 349, V-ATPase pHluor 1, MIN6 prolif -5, CR mimetic SO 101 and Rce1 inhib inactive.
Screening COc1cccc([C@H]2NC(=O)C/C=C/[C@@H](C)[C@@H](c3cccc(OC)c3)NC(=O)C/C=C/[C@H]2C)c1 returned KLK7 zymogen act 0.
Screening COc1ccc(-c2ccnc3nc(N4CCOCC4)nn23)cc1 returned KLK7 zymogen act 44*, T cell HTS inactive, V-ATPase pHluor -6, MIN6 prolif -1, CR mimetic SO 126 and Rce1 inhib inactive.
CN(C(=O)COC(=O)c1cccc(NS(=O)(=O)c2ccc(F)c(F)c2)c1)C1CCS(=O)(=O)C1 (configuration not stated) was read as KLK7 zymogen act 1, T cell HTS 19*, V-ATPase pHluor 0, MIN6 prolif -2, CR mimetic SO 93 and Rce1 inhib inactive.
For CNc1cnc(-c2ccc(O)c(OC)c2)cn1 the results were KLK7 zymogen act 1.
For C=CCN(C(=O)CSc1nc2ccsc2c(=O)n1Cc1ccc(C(=O)O)cc1)c1ccccc1 the results were KLK7 zymogen act 1 and V-ATPase pHluor -1.
c1ccc(COc2ccc(OCCN3CCCCC3)cc2)cc1 was read as KLK7 zymogen act 0, T cell HTS 81*, V-ATPase pHluor -3, MIN6 prolif 0, CR mimetic SO 93 and Rce1 inhib inactive.
